# Measurements collected from several papers.
# Protocols differ between the studies behind these lines.
# Target: Mitogen-activated protein kinase 1 (MAPK1, Homo sapiens, UniProt P28482)
Structure (SMILES),effect on,technique,concentration,remaining binding
N[C@H]1CCN(c2nccc(-c3cnn4ncccc34)n2)C1,binding,,1 µM,100%
Cn1nc(C(F)(F)F)cc1-c1cnc(N2CCc3cc(S(=O)(=O)Nc4c(F)cc(Cl)cc4F)cc(N4CCCC4=O)c32)nc1,cell-free assay,competition with immobilised ligand,1 µM,100%
O=C(c1ccc(Nc2ncc(Cl)c(-c3cc4ccccc4s3)n2)cc1)N1CCC(N2CCCC2)CC1,binding,competition with immobilised ligand,1 µM,100%
C[C@H]1CCN(c2nccc(-c3cnn4ncccc34)n2)C1,binding,,1 µM,100%
CCCOc1ccc([C@@H]2[C@@H](C(=O)O)[C@H](c3ccc4c(c3)OCO4)CN2CC(=O)Nc2c(CC)cccc2CC)cc1,cell-free assay,competition with immobilised ligand,1 µM,100%
CN(C)c1nccc(-c2cnc3ncccn23)n1,binding,,1 µM,81%
CO[C@@H](C)c1c(Nc2ccc([C@H](N(C)C(=O)C3CCS(=O)(=O)CC3)C(F)(F)F)cc2)cnc2cc(Cl)nn12,cell-free assay,competition with immobilised ligand,1 µM,100%
O=C(NCC1CCOCC1)c1n[nH]cc1NC(=O)c1c(F)cccc1F,binding,competition with immobilised ligand,1 µM,87%
FC(F)(F)Oc1cccc(-c2cnc3ccc(-c4ccncc4)nn23)c1,cell-free assay,competition with immobilised ligand,5 µM,100%
Cc1cnc(Nc2ccc(C(=O)N3CCC(N4CCCC4)CC3)cc2)nc1-c1cc2ccccc2s1,binding,competition with immobilised ligand,1 µM,100%
CN(c1nccc(-c2cnn3ncccc23)n1)C1CC1,binding,,1 µM,100%
CNC(=O)Nc1ccc2c(c1)[C@@]1(CC2)OC(=O)N(CC(=O)N(Cc2ccc(F)cc2)[C@@H](C)C(F)(F)F)C1=O,cell-free assay,competition with immobilised ligand,1 µM,91%
Cc1cnn2ncc(-c3ccnc(N(C)C)n3)c2c1,binding,,1 µM,100%
CCCCN(CCCC)C(=O)CN1C[C@@H](c2cc(OC)c3c(c2)OCO3)[C@H](C(=O)O)[C@H]1CC(C)(C)CCC,cell-free assay,competition with immobilised ligand,1 µM,82.1%
O=C(NCCCN1CCOCC1)c1ccc(Nc2ncc(Cl)c(-c3ccc(Cl)s3)n2)cc1,binding,competition with immobilised ligand,1 µM,100%
Cc1c(C(=O)O)cc(-c2ccc(C3CCNCC3)cc2)c2ccc(-c3ccc(C(F)(F)F)cc3)cc12,binding,competition with immobilised ligand,1 µM,100%
CN(C)c1ncc(F)c(-c2cnn3ncccc23)n1,binding,,1 µM,82%
CNC(=O)[C@@H]1CC[C@@H](n2c(-c3ccc4cnccc4c3)nc3ccc(C(=O)NCc4cccc(C(N)=O)c4)cc32)C1,binding,competition with immobilised ligand,1 µM,91%
C[C@@H](c1ccc(-n2cnc3c(N)ncnc32)cc1)N1CCc2nn(C)c(Cc3ccccc3)c2C1=O,binding,competition with immobilised ligand,0.1 µM,91%
c1cnn2ncc(-c3ccnc(N4CCC45COC5)n3)c2c1,binding,,1 µM,100%
COc1cccc(CNC(=O)c2nc3scc(COCc4ccc(C(=O)O)cc4)c3c(=O)[nH]2)c1,cell-free assay,competition with immobilised ligand,1 µM,100%
COc1cnc(Nc2cccc(S(N)(=O)=O)c2)nc1N1CCN(c2ccccc2)CC1,binding,competition with immobilised ligand,1 µM,100%
